Assay results gathered from unrelated publications.
Lines come from different studies, so protocols differ. pEC50, pIC50: −log10 of the molar value.
Effect on: cell growth or viability

With `Cc1nc(Nc2ccc3c(c2)/C(=C/c2ccccc2Cl)C(=O)N3)c2ccccc2n1` the pIC50 was 5.48 (B16; MTT).
With `CCNCCCn1c2c(c3cc(OC)c(OC)cc3c1=O)C(=O)c1cc3c(nc1-2)OCO3` the pIC50 was 7.70 (RD-ES; MTS; 72 h).
For `O=C(O)c1ccccc1Nc1cccc(C(F)(F)F)c1`, the GI50 was over 30 µM (BXPC-3; SRB; 48 h).
`Cc1nc(Nc2ccc3c(c2)CC(=O)N3)c2ccccc2n1` gave a pIC50 of 5.50 (B16; MTT).
`Nc1ccc(/C=C/C(=O)NCc2cc3cc(-c4ccc(C(=O)N5CCC(F)(F)CC5)cc4)cc(-c4ccc(F)cc4)c3o2)cn1` has a pIC50 of under 4.70 (BXPC-3; CCK-8; 72 h).
The pEC50 of `C=CC(=O)NC1CCN(c2ncc3ncnc(Nc4ccc(Oc5ccc6c(c5)ncn6C)c(C)c4)c3n2)CC1` is reported as 6.97 (JHH-4).
For `Nc1ccc(/C=C/C(=O)N2CCc3c(oc4c(-c5ccc(F)cc5)cc(-c5ccc(C(=O)N6CCOCC6)nn5)cc34)C2)cn1`, the pIC50 was under 4.70 (BXPC-3; CCK-8; 72 h).
The pIC50 of `COc1cc2c3c(n(CCCN4CCOCC4)c(=O)c2cc1OC)-c1nc2c(cc1C3=O)OCO2` is reported as 6.22 (RD-ES; MTS; 72 h).
The pIC50 of `Cc1nc(Nc2ccc3c(c2)C(C)(C)C(=O)N3)c2ccccc2n1` is reported as 4.83 (B16; MTT).
For `O=C(O)c1cccnc1Nc1cccc(C(F)(F)F)c1`, the GI50 was over 30 µM (BXPC-3; SRB; 48 h).
